Test results from ChEMBL document CHEMBL4011617, “Ugi Reaction-Derived α-Acyl Aminocarboxamides Bind to Phosphatidylinositol 3-Kinase-Related Kinases, Inhibit HSF1-Dependent Heat Shock Response, and Induce Apoptosis in Multiple Myeloma Cells” (J Med Chem, 2017).
Active and inactive are the calls of the source. The calls are words filed in the database; no cut-off is given here.

Legend:
[1] = biological target: Conserved oligomeric Golgi complex subunit 8 (Homo sapiens) (UniProt Q96MW5); test: Binding affinity to COG8 in human INA-6 cells after 3 hrs by nanoLC-MS/MS method; assay type: cell-based
In short: (§1)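 The biotinylated inhibitor was loaded on streptavidin beads, with empty beads as the control. Eluates were trypsin-digested and run by nanoLC-MS/MS. Inhibitor/control ratios came from label-free quantification, taken as medians of five biological replicates. Enrichment was called at Benjamini-Hochberg-adjusted limma p < 0.02.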

[2] = biological target: CCR4-NOT transcription complex subunit 10 (Homo sapiens) (UniProt Q9H9A5); test: Binding affinity to CCR4-NOT transcription complex subunit 10 in human INA-6 cells after 3 hrs by nanoLC-MS/MS method; assay type: cell-based; in short: as §1
[3] = biological target: Conserved oligomeric Golgi complex subunit 7 (Homo sapiens) (UniProt P83436); test: Binding affinity to COG7 in human INA-6 cells after 3 hrs by nanoLC-MS/MS method; assay type: cell-based; in short: as §1
[4] = biological target: Gem-associated protein 7 (Homo sapiens) (UniProt Q9H840); test: Binding affinity to GEMIN7 in human INA-6 cells after 3 hrs by nanoLC-MS/MS method; assay type: cell-based; in short: as §1
[5] = biological target: Conserved oligomeric Golgi complex subunit 4 (Homo sapiens) (UniProt Q9H9E3); test: Binding affinity to COG4 in human INA-6 cells after 3 hrs by nanoLC-MS/MS method; assay type: cell-based; in short: as §1
[6] = biological target: CCR4-NOT transcription complex subunit 1 (Homo sapiens) (UniProt A5YKK6); test: Binding affinity to CCR4-NOT transcription complex subunit 1 in human INA-6 cells after 3 hrs by nanoLC-MS/MS method; assay type: cell-based; in short: as §1
CCR4-NOT transcription complex subunit 1 (Homo sapiens), sequence (A5YKK6 whole entry, one chain of several): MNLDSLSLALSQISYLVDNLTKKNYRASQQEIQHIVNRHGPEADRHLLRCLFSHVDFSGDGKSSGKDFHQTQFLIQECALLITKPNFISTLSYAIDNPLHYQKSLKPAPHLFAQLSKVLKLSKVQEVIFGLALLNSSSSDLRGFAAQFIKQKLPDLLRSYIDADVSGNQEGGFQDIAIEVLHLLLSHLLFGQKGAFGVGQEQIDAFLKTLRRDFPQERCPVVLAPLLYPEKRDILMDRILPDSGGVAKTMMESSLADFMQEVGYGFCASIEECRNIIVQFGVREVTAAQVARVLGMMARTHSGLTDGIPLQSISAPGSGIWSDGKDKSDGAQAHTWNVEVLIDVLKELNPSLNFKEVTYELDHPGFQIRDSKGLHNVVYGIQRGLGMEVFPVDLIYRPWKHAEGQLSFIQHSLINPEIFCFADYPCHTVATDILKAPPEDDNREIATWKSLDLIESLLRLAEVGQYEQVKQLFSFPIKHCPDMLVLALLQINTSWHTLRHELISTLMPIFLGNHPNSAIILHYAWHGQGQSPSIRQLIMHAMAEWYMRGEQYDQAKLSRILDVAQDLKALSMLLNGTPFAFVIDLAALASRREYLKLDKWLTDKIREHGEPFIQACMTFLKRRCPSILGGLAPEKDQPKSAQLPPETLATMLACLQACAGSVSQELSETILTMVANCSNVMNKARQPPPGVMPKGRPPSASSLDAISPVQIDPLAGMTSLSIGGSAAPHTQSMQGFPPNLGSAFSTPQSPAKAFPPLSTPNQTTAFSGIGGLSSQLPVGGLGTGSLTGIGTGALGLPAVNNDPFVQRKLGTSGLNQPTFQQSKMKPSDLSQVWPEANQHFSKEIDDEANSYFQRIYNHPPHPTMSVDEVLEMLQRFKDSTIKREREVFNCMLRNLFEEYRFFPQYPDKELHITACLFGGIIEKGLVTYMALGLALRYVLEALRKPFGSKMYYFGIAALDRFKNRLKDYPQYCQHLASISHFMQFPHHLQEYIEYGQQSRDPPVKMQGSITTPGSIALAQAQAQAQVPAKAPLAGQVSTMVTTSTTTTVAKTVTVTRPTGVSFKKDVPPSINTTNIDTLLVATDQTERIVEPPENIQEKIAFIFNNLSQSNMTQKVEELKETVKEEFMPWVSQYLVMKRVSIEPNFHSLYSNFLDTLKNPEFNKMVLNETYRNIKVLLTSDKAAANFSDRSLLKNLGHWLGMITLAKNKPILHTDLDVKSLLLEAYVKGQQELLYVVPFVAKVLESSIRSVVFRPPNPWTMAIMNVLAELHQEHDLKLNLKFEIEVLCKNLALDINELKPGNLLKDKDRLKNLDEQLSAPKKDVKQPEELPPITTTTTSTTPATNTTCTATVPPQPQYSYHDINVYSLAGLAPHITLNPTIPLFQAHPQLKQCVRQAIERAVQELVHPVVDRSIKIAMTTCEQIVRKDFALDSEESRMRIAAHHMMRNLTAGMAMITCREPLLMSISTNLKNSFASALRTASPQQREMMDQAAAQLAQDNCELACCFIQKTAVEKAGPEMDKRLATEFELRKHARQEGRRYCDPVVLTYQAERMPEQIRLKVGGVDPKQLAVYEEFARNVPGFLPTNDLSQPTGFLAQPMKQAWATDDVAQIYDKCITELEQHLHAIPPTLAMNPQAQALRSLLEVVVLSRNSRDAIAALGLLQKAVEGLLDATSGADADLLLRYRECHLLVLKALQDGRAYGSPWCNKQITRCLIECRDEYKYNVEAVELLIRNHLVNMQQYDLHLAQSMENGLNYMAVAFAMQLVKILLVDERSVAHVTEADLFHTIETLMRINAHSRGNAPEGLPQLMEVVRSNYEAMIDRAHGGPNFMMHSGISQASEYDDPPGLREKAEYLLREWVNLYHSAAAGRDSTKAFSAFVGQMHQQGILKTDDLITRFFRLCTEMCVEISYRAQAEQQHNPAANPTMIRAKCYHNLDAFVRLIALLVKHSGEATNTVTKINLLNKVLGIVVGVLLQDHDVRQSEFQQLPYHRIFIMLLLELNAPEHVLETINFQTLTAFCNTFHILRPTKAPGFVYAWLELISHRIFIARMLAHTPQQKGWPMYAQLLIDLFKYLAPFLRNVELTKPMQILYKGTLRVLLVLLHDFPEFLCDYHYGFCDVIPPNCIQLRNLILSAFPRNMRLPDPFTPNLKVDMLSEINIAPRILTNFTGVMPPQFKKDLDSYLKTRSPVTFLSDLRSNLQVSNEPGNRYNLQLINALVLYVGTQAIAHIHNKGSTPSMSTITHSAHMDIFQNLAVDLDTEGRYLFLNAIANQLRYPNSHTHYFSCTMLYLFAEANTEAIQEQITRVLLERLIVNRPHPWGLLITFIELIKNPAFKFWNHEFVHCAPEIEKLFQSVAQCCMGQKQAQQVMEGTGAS

INA-6 [7] = test: Inhibition of heat shock response in human INA-6 cells assessed as reduction in HSF-1 mediated upregulation of the heat shock protein HSP27 at 50 uM preincubated for 4 hrs followed by HSP90 inhibitor and HSR inducer NVP-AUY922 addition measured after 4 hrs by ELISA; assay type: functional, cell-based
[8] = biological target: Serine/threonine-protein phosphatase 6 regulatory ankyrin repeat subunit C (Homo sapiens) (UniProt Q8NB46); test: Binding affinity to serine/threonine-protein phosphatase 6 regulatory ankyrin repeat subunit C in human INA-6 cells after 3 hrs by nanoLC-MS/MS method; assay type: cell-based; in short: as §1
Serine/threonine-protein phosphatase 6 regulatory ankyrin repeat subunit C (Homo sapiens), sequence (Q8NB46 whole entry): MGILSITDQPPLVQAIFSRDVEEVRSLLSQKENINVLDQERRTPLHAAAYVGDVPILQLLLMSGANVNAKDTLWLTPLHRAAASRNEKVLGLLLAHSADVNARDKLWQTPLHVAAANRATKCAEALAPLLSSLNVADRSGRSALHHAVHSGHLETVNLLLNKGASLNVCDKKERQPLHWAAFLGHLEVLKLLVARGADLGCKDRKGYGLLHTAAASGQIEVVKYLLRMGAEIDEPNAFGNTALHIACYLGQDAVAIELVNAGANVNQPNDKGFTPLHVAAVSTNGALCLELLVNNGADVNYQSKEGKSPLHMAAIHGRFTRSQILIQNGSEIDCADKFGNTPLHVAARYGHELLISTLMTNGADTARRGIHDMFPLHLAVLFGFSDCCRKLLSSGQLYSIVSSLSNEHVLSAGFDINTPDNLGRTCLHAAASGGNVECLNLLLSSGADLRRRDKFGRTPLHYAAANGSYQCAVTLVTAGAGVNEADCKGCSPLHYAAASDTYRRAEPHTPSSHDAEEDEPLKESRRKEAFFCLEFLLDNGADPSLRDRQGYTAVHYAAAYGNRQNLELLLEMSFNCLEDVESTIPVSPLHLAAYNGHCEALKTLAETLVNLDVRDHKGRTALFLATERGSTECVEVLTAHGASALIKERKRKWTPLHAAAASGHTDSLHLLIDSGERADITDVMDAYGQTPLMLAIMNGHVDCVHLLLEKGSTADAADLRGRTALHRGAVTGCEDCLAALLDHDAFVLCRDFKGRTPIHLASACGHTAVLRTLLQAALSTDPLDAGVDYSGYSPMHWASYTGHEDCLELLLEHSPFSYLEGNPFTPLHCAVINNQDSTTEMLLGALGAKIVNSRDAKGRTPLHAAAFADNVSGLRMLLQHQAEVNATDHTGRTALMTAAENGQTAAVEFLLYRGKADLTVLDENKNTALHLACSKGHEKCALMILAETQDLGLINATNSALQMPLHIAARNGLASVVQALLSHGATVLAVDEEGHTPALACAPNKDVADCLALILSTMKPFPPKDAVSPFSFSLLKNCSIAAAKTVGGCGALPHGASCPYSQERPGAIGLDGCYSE

[9] = biological target: Conserved oligomeric Golgi complex subunit 3 (Homo sapiens) (UniProt Q96JB2); test: Binding affinity to COG3 in human INA-6 cells after 3 hrs by nanoLC-MS/MS method; assay type: cell-based; in short: as §1
Conserved oligomeric Golgi complex subunit 3 (Homo sapiens), sequence (Q96JB2 whole entry, one chain of several): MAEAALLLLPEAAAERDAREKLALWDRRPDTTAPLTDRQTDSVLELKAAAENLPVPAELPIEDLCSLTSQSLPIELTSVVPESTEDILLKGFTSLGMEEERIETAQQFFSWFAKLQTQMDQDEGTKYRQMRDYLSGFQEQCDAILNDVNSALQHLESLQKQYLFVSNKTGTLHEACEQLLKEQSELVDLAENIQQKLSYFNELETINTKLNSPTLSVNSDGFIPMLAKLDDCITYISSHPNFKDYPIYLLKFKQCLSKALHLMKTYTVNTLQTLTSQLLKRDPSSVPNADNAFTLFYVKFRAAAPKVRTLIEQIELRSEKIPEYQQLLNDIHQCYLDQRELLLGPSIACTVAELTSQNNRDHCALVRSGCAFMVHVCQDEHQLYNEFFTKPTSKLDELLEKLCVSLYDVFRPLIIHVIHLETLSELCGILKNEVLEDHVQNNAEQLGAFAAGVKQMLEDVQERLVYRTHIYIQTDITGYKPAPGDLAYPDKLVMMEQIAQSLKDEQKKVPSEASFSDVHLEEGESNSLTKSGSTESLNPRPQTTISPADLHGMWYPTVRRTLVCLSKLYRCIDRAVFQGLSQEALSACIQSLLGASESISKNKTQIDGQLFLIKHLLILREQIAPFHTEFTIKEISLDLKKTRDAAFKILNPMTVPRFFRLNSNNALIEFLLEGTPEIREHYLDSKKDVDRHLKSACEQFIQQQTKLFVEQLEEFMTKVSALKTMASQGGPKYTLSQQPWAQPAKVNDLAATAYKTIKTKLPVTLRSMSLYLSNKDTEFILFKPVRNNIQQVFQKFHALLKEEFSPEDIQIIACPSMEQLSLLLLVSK

[10] = biological target: Mitogen-activated protein kinase kinase kinase 5 (Homo sapiens) (UniProt Q99683); test: Binding affinity to MAP3K5 in human INA-6 cells after 3 hrs by nanoLC-MS/MS method; assay type: cell-based; in short: as §1
[11] = biological target: MICOS complex subunit MIC19 (Homo sapiens) (UniProt Q9NX63); test: Binding affinity to MICOS complex subunit MIC19 in human INA-6 cells after 3 hrs by nanoLC-MS/MS method; assay type: cell-based; in short: as §1
[12] = biological target: Serine/threonine-protein phosphatase 6 regulatory ankyrin repeat subunit B (Homo sapiens) (UniProt Q8N8A2); test: Binding affinity to serine/threonine-protein phosphatase 6 regulatory ankyrin repeat subunit B in human INA-6 cells after 3 hrs by nanoLC-MS/MS method; assay type: cell-based; in short: as §1
[13] = biological target: Serine/threonine-protein phosphatase 6 regulatory ankyrin repeat subunit A (Homo sapiens) (UniProt O15084); test: Binding affinity to serine/threonine-protein phosphatase 6 regulatory ankyrin repeat subunit A in human INA-6 cells after 3 hrs by nanoLC-MS/MS method; assay type: cell-based; in short: as §1
[14] = biological target: CCR4-NOT transcription complex subunit 6-like (Homo sapiens) (UniProt Q96LI5); test: Binding affinity to CCR4-NOT transcription complex subunit 6-like in human INA-6 cells after 3 hrs by nanoLC-MS/MS method; assay type: cell-based; in short: as §1
[15] = biological target: Conserved oligomeric Golgi complex subunit 6 (Homo sapiens) (UniProt Q9Y2V7); test: Binding affinity to COG6 in human INA-6 cells after 3 hrs by nanoLC-MS/MS method; assay type: cell-based; in short: as §1
[16] = biological target: Programmed cell death protein 6 (Homo sapiens) (UniProt O75340); test: Binding affinity to PDCD6 protein in human INA-6 cells after 3 hrs by nanoLC-MS/MS method; assay type: cell-based; in short: as §1
Programmed cell death protein 6 (Homo sapiens), sequence (O75340 whole entry): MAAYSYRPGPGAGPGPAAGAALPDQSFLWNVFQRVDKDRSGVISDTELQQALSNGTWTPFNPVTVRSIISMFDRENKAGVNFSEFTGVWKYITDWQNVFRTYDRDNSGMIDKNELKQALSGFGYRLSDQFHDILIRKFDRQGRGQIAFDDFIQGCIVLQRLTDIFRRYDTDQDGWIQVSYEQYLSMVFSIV

[17] = biological target: Survival of motor neuron-related-splicing factor 30 (Homo sapiens) (UniProt O75940); test: Binding affinity to survival of motor neuron-related-splicing factor 30 in human INA-6 cells after 3 hrs by nanoLC-MS/MS method; assay type: cell-based; in short: as §1
Survival of motor neuron-related-splicing factor 30 (Homo sapiens), sequence (O75940 whole entry): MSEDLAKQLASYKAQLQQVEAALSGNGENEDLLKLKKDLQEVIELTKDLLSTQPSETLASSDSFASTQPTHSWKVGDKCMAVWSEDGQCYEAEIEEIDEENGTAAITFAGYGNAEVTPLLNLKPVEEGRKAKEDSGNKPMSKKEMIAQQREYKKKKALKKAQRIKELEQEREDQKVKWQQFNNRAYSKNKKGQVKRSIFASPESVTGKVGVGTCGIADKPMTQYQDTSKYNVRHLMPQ

[18] = biological target: Serine/threonine-protein phosphatase 6 catalytic subunit (Homo sapiens) (UniProt O00743); test: Binding affinity to serine/threonine-protein phosphatase 6 catalytic subunit in human INA-6 cells after 3 hrs by nanoLC-MS/MS method; assay type: cell-based; in short: as §1
Serine/threonine-protein phosphatase 6 catalytic subunit (Homo sapiens), sequence (O00743 whole entry): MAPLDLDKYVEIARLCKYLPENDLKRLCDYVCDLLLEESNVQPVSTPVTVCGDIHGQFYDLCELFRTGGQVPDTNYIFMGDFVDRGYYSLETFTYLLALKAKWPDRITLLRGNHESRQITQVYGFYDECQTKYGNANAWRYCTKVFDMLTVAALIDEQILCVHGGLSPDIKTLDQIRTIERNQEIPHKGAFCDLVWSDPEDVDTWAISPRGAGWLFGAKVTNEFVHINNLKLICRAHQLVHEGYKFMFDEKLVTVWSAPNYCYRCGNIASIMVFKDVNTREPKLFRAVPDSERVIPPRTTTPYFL

[19] = biological target: CCR4-NOT transcription complex subunit 1 (Homo sapiens) (UniProt A5YKK6); test: Binding affinity to CNOT1 protein in human INA-6 cells after 3 hrs by nanoLC-MS/MS method; assay type: cell-based; in short: as §1
[20] = biological target: Serine/threonine-protein phosphatase 6 regulatory subunit 3 (Homo sapiens) (UniProt Q5H9R7); test: Binding affinity to serine/threonine-protein phosphatase 6 regulatory subunit 3 in human INA-6 cells after 3 hrs by nanoLC-MS/MS method; assay type: cell-based; in short: as §1
[21] = biological target: CCR4-NOT transcription complex subunit 3 (Homo sapiens) (UniProt O75175); test: Binding affinity to CCR4-NOT transcription complex subunit 3 in human INA-6 cells after 3 hrs by nanoLC-MS/MS method; assay type: cell-based; in short: as §1
[22] = biological target: Serine/threonine-protein kinase mTOR (Homo sapiens) (UniProt P42345); test: Binding affinity to mTOR protein in human INA-6 cells after 3 hrs by nanoLC-MS/MS method; assay type: cell-based; in short: as §1
[23] = biological target: Exportin-T (Homo sapiens) (UniProt O43592); test: Binding affinity to XPOT protein in human INA-6 cells after 3 hrs by nanoLC-MS/MS method; assay type: cell-based; in short: as §1
[24] = biological target: Serine/threonine-protein phosphatase 6 regulatory subunit 2 (Homo sapiens) (UniProt O75170); test: Binding affinity to PP6R2 protein in human INA-6 cells after 3 hrs by nanoLC-MS/MS method; assay type: cell-based; in short: as §1
[25] = biological target: Serine-protein kinase ATM (Homo sapiens) (UniProt Q13315); test: Binding affinity to ATM protein in human INA-6 cells after 3 hrs by nanoLC-MS/MS method; assay type: cell-based; in short: as §1
[26] = biological target: CCR4-NOT transcription complex subunit 11 (Homo sapiens) (UniProt Q9UKZ1); test: Binding affinity to CCR4-NOT transcription complex subunit 11 in human INA-6 cells after 3 hrs by nanoLC-MS/MS method; assay type: cell-based; in short: as §1
[27] = biological target: Protein CIP2A (Homo sapiens) (UniProt Q8TCG1); test: Binding affinity to CIP2A protein in human INA-6 cells after 3 hrs by nanoLC-MS/MS method; assay type: cell-based; in short: as §1
INA-6 [28] = test: Inhibition of heat shock response in human INA-6 cells assessed as reduction in HSF-1 mediated upregulation of the heat shock protein HSP72 at 50 uM preincubated for 4 hrs followed by HSP90 inhibitor and HSR inducer NVP-AUY922 addition measured after 4 hrs by ELISA; assay type: functional, cell-based
In short: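 HSP72 quantified by ELISA in the same protein lysates used for Western blots. INA-6 cells received compound for 4 h, then NVP-AUY922 co-treatment for 4 h more to stimulate HSF1. DMSO-only and NVP-AUY922-only cells served as negative and positive controls.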

[29] = biological target: Protein MON2 homolog (Homo sapiens) (UniProt Q7Z3U7); test: Binding affinity to MON2 protein in human INA-6 cells after 3 hrs by nanoLC-MS/MS method; assay type: cell-based; in short: as §1

SMILES	Activity [1]	Activity [2]	Activity [3]	Activity [4]	Activity [5]	Activity [6]	heat shock response inhibition (active/not active) (INA-6 [7])	Activity [8]	Activity [9]	Activity [10]	Activity [11]	Activity [12]	Activity [13]	Activity [14]	Activity [15]	Activity [16]	Activity [17]	Activity [18]	Activity [19]	Activity [20]	other results
O=C(CCCC[C@@H]1SC[C@@H]2NC(=O)N[C@@H]21)NCCOCCOCCNCCOc1ccc(C(C(=O)NCc2ccccc2)N(C(=O)CCc2ccc(O)cc2)C2CC2)cc1 (mixture of isomers)	Active	Active	Active	Active	Active	Active	inactive	Active	Active	Active	Active	Active	Active	Active	Active	Active	Active	Active	Active	Active	Activity [21]: Active; Activity [22]: Active; Activity [23]: Active; Activity [24]: Active; Activity [25]: Active; Activity [26]: Active; Activity [27]: Active; HSP72 upregulation inhibition (active/not active) (INA-6 [28]): inactive; Activity [29]: Active
O=C(CCCC[C@@H]1SC[C@@H]2NC(=O)N[C@@H]21)NCCOCCOCCNCCOc1ccc(C(C(=O)NCc2ccccc2)N(C(=O)CCc2ccccc2)C2CC2)cc1 (mixture of isomers)	Active	Active	Active	Active	Active	Active	inactive	Active	Active	Active	Active	Active	Active	Active	Active	Active	Active	Active	Active	Active	Activity [21]: Active; Activity [22]: Active; Activity [23]: Active; Activity [24]: Active; Activity [25]: Active; Activity [26]: Active; Activity [27]: Active; HSP72 upregulation inhibition (active/not active) (INA-6 [28]): inactive; Activity [29]: Active
